Test results as given in ChEMBL document CHEMBL4270554, “Discovery of the cancer cell selective dual acting anti-cancer agent (Z)-2-(1H-indol-3-yl)-3-(isoquinolin-5-yl)acrylonitrile (A131)” (Eur J Med Chem, 2018).

Columns and labels:
[1] = tested on: HCT-15; experiment: Antitumor activity against human HCT15 cells xenografted in BALB/c athymic nu/nu mouse assessed as tumor growth inhibition at 20 mg/kg, ip bid administered 12 days relative to control; format: functional; conditions: HCT-15, ip, 288 h, read-out: TGI
How it was run: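 Female BALB/c nu/nu mice (5-7 weeks) given 5×10^6 HCT15 cells subcutaneously in flank. At 100–300 mm³, randomized into groups of 6. Dosed IP twice daily for 12 days at 20 mg/kg in 10% DMSO, 50% PEG400, deionized water pH 5.0, vs vehicle. Tumor volumes tracked; mean ± SEM, two-way ANOVA vs vehicle.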

[2] = tested on: Salmonella typhimurium; experiment: Genotoxicity in Salmonella typhimurium TA100 after 48 hrs in presence of S9 mix by Ames test; format: toxicity, organism-based; conditions: salmonella enterica subsp. enterica serovar typhimurium
[3] = tested on: hTERT-BJ; experiment: Induction of autophagy in human hTERT-BJ cells transformed with hTert, small t, shRNAs against p53 and pRb and H-RasV12-ER assessed as increase in LC3-2 to LC3-1 ratio at 5 uM after 24 hrs by immunoblot analysis relative to control; format: functional
How it was run: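 Fully transformed BJ fibroblasts (hTert, small t, shRNAs to p53 and pRb, H-RasV12-ER) grown at 37 °C, 5% CO2 in 10% FBS medium; treated 24 h at 5 μM. Triton lysis, 14% SDS-PAGE, LC3 immunoblot; LC3-II/LC3-I band ratio relative to DMSO-treated control, under 2-fold induction deemed insignificant.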

[4] = tested on: HeLa; experiment: Induction of autophagy in human HeLa cells assessed as increase in LC3-2 to LC3-1 ratio at 1.25 uM after 6 hrs by immunoblot analysis relative to control; format: functional
How it was run: (§1)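 HeLa cells exposed 6 h to test agent (0.625–10 μM series) or chloroquine (1.25–100 μM series) vs DMSO; lysed in 1% Triton buffer (25 mM Tris pH 8.0, 150 mM NaCl, DTT, protease/phosphatase inhibitors), 14% SDS-PAGE, immunoblot with anti-LC3, anti-pH3(Ser10), β-actin loading. LC3-II/LC3-I band intensity ratio expressed relative to DMSO control.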

[5] = tested on: MCF7; experiment: Antiproliferative activity against human MCF7 cells after 72 hrs by MTT assay; format: functional; conditions: MCF7, 72 h
How it was run: (§2)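 Cells cultured at 37 °C, 5% CO₂ in medium with 10% FBS and penicillin/streptomycin, used within 12-20 passages. Seeded at 2.5×10^3 cells/well for 24 h, then compound added from DMSO stocks at 200-fold final concentration (final DMSO 0.5% v/v). After 72 h, 0.5 mg/mL MTT for 3 h, formazan dissolved in DMSO, A570 read. IC50 from sigmoidal fit; three independent determinations.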

[6] = tested on: BJ; experiment: Induction of apoptosis in human BJ cells assessed as activation of caspase-3/7 up to 5 uM after 48 hrs by caspase-Glo 3/7 luminescent assay; format: cell-based
How it was run: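 Normal and transformed BJ cells treated 48 h across a concentration series. Caspase-3/7 activity by Caspase-Glo 3/7 luminescence, normalized to viable cell number from MTT. Mean ± S.D., n=3; two-tailed unpaired t tests.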

[7] = tested on: AGS; experiment: Antiproliferative activity against human AGS cells after 72 hrs by MTT assay; format: functional; how it was run: as §2
[8] = Antiproliferative activity against human WI38 cells after 72 hrs by MTT assay; format: cell-based; conditions: WI-38 cells; how it was run: as §2
[9] = Antiproliferative activity against human SNU620 cells after 72 hrs by MTT assay; format: functional; conditions: SNU620, 72 h; how it was run: as §2
[10] = Antiproliferative activity against human NCC19 cells after 72 hrs by MTT assay; format: functional; how it was run: as §2
[11] = Antiproliferative activity against human hTERT-RPE1 cells after 72 hrs by MTT assay; format: cell-based, TERT-RPE1; how it was run: as §2
[12] = Antiproliferative activity against human ARPE19 cells after 72 hrs by MTT assay; format: cell-based; conditions: ARPE-19 cells; how it was run: as §2
[13] = tested on: BJ; experiment: Antiproliferative activity against human BJ cells assessed as reduction in cell viability at 5 uM incubated for 2 days followed by compound washout measured after 11 days by cell counting method; format: cell-based; conditions: 48 h
How it was run: (§3)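 Normal BJ fibroblasts synchronized in G1 by 2-day serum starvation (0.1% FBS), released into 10% FBS medium and exposed to 5 μM for 2, 4 or 11 days. After 2 or 4 days drug removed and growth continued in fresh medium up to 11 days. Total cell numbers by automated counter; mean ± S.D., n>6.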

[14] = tested on: SNU-449; experiment: Antiproliferative activity against human SNU449 cells after 72 hrs by MTT assay; format: functional; conditions: SNU-449, 72 h; how it was run: as §2
[15] = Antiproliferative activity against human SNU1750 cells after 72 hrs by MTT assay; format: functional; how it was run: as §2
[16] = tested on: HeLa; experiment: Antiproliferative activity against human HeLa cells after 72 hrs by MTT assay; format: functional; how it was run: as §2
[17] = tested on: BJ; experiment: Antiproliferative activity against human BJ cells assessed as reduction in cell viability at 5 uM incubated for 4 days followed by compound washout measured after 11 days by cell counting method; format: cell-based; conditions: 96 h; how it was run: as §3
[18] = tested on: SCH; experiment: Antiproliferative activity against human SCH cells after 72 hrs by MTT assay; format: functional; how it was run: as §2
[19] = Antiproliferative activity against human HEp-3 cells after 72 hrs by MTT assay; format: functional; how it was run: as §2
[20] = Half life in pooled female rat liver microsomes at 3 uM preincubated for 5 mins followed by NADPH addition measured after 45 mins by LC-MS/MS method; format: ADME, microsome
How it was run: (§4)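 Pooled female or male rat liver microsomes (0.3 mg protein/mL) with 3 μM substrate in 0.1 M phosphate buffer pH 7.4, pre-incubated 5 min at 37 °C, started with 1 mM NADPH. Samples at 0-45 min quenched in cold acetonitrile with internal standard, analysed by LC-MS/MS. Triplicates; midazolam positive control, no-NADPH negative control.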

[21] = tested on: AZ-521 cell line; experiment: Antiproliferative activity against human AZ-521 cells after 72 hrs by MTT assay; format: functional; conditions: AZ-521, 72 h; how it was run: as §2
[22] = Antiproliferative activity against human SGCC-GC38 cells after 72 hrs by MTT assay; format: functional; how it was run: as §2
[23] = tested on: SNU1; experiment: Antiproliferative activity against human SNU1 cells after 72 hrs by MTT assay; format: functional; conditions: SNU1, 72 h; how it was run: as §2
[24] = tested on: HeLa; experiment: Potency index, ratio of autophagy induction of test compound to chloroquine in human HeLa cells; format: functional
[25] = Half life in pooled male rat liver microsomes at 3 uM preincubated for 5 mins followed by NADPH addition measured after 45 mins by LC-MS/MS method; format: ADME, microsome; how it was run: as §4
[26] = tested on: HeLa; experiment: Induction of autophagy in human HeLa cells assessed as increase in LC3-2 to LC3-1 ratio at 2.5 uM after 6 hrs by immunoblot analysis relative to control; format: functional; how it was run: as §1
[27] = tested on: MKN-45; experiment: Antiproliferative activity against human MKN45 cells after 72 hrs by MTT assay; format: functional; conditions: MKN-45, 72 h; how it was run: as §2
[28] = tested on: DLD-1; experiment: Antiproliferative activity against human DLD1 cells after 72 hrs by MTT assay; format: functional; conditions: DLD-1, 72 h; how it was run: as §2
[29] = tested on: SNU-16; experiment: Antiproliferative activity against human SNU16 cells after 72 hrs by MTT assay; format: functional; conditions: SNU-16, 72 h; how it was run: as §2

N#C/C(=C\c1cccc2cnccc12)c1c[nH]c2ccccc12
inhibition in vivo at 20 mg/kg [1]: 74%
Activity [2]: Non-Toxic
fold change (FC) [3]: 5
fold change (FC) [4]: 2.3
GI50 [5]: 1200 nM
Activity [6]: Non-Toxic
GI50 [7]: 1100 nM
GI50 at 72 h [8]: 3400 nM
GI50 [9]: 1000 nM
GI50 [10]: 4600 nM
GI50 at 72 h [11]: 5200 nM
GI50 at 72 h [12]: > 10000 nM
Activity [13]: Non-Toxic
GI50 [14]: 2300 nM
GI50 [15]: 700 nM
GI50 [16]: 1400 nM
Activity [17]: Non-Toxic
GI50 [18]: 1700 nM
GI50 [19]: 3700 nM
half-life at 3 µM [20]: 40.2 min
GI50 [21]: 2400 nM
GI50 [22]: 1900 nM
GI50 [23]: 900 nM
Ratio [24]: 4 - 10
half-life at 3 µM [25]: 7.7 min
fold change (FC) [26]: 3
GI50 [27]: 1000 nM
GI50 [28]: 1200 nM
GI50 [29]: 1000 nM
